Assay results as given in publication PMC3747510 (Scientific Reports, 2013).
Where a chain is given by its changes, count along the chain named.

What was measured:
Type in all cases: biochemical
SpLeuRS = target: T1, SpLeuRS (Streptococcus pneumoniae serotype 4, UniProt Q97SS0); assay: ATP-PPi exchange; conditions: 200 μM ZCL039
T1 sequence (Q97SS0 1-833): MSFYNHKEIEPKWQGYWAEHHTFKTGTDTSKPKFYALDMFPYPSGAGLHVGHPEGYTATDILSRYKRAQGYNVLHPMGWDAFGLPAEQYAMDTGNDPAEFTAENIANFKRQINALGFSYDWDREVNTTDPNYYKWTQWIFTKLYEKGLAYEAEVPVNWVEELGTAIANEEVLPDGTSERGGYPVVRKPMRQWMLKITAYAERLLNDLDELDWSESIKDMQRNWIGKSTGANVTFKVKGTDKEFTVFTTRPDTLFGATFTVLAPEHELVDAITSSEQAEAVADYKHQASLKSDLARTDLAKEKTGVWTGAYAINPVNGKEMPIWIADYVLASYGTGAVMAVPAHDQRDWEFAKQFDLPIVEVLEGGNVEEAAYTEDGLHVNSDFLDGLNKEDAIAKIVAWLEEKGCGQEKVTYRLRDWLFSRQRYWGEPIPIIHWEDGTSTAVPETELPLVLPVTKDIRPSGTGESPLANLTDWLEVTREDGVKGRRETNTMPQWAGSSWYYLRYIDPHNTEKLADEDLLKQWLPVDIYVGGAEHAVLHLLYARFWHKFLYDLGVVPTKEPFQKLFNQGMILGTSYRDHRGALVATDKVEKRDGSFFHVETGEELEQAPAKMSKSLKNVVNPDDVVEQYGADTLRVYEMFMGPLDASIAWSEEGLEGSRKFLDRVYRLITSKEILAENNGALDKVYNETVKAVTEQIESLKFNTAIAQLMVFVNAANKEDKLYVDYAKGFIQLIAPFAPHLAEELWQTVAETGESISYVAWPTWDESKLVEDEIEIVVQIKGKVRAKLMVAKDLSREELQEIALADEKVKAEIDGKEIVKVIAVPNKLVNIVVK
In short: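 Leucine activation (ATP-PPi exchange) at 37°C with 10 nM N-His6 SpLeuRS, expressed in E. coli BL21(DE3) and Ni-NTA purified. Run with or without test compound in DMSO. The [32P]ATP formed was separated and counted. Means of three independent experiments.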

SpLeuRS D344A = target: T2, SpLeuRS D344A (Streptococcus pneumoniae serotype 4, UniProt Q97SS0, D344A); assay: Aminoacylation by SpLeuRS D344A mutant; conditions: 50 μM ZCL039
T2 sequence (Q97SS0 1-833 D344A): T1 sequence (Q97SS0 1-833) with D344A
In short: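 Aminoacylation at 37°C, started with 4 mM ATP. Point mutants were made by site-directed mutagenesis. The MmLinker chimera has CP1 Lys226–Thr411 replaced by a nonapeptide. Means of three independent experiments.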

yeast cytosolic LeuRS = target: T3, yeast cytosolic LeuRS (Saccharomyces cerevisiae, UniProt P26637); assay: Aminoacylation by yeast cytosolic LeuRS; conditions: 100 μM ZCL039
T3 sequence (P26637 1-1090): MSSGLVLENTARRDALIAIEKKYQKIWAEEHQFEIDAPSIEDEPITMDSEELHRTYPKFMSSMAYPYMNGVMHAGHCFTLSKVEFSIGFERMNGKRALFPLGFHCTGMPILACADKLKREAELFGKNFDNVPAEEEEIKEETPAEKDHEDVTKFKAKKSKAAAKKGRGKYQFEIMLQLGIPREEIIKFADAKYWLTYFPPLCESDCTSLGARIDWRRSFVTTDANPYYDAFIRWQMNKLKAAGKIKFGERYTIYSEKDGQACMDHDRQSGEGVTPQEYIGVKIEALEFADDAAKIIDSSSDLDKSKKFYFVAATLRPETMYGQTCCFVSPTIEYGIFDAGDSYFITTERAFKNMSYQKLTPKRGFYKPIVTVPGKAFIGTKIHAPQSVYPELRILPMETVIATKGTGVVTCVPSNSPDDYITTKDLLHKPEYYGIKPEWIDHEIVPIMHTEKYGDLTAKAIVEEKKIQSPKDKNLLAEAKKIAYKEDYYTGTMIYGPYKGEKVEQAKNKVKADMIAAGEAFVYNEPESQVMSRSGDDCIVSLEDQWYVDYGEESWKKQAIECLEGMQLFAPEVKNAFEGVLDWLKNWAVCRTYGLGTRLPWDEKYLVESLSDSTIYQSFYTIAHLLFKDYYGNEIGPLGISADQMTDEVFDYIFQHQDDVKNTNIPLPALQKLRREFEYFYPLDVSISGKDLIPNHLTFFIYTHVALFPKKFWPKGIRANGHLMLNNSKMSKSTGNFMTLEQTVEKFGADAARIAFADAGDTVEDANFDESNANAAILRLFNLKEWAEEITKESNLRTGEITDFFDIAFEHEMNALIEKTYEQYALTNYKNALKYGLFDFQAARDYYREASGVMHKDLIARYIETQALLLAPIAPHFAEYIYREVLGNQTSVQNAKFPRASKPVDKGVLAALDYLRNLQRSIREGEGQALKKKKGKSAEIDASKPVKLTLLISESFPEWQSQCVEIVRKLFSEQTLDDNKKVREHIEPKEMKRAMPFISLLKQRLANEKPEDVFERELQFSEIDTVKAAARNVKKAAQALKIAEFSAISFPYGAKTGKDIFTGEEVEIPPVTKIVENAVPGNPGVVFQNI

SMILES: OB1OCc2ccc(C(O)c3ccccc3)cc21 (stereo not drawn) [ZCL039, [6-(1-phenyl-1-hydroxylmethyl)]-1,3-dihydro-1-hydroxy-2,1-benzoxaborole]
- Effect on PPi exchange activity of SpLeuRS (SpLeuRS): not affected
- Effect of D344A mutation on sensitivity of SpLeuRS to ZCL039 (SpLeuRS D344A): reduced the sensitivity
- Activity against yeast cytosolic LeuRS aminoacylation (yeast cytosolic LeuRS): little effect
